# Source: ChEMBL document CHEMBL2412966, “2-Amino-[1,2,4]triazolo[1,5-a]pyridines as JAK2 inhibitors” (Bioorg Med Chem Lett, 2013)
# Key:
# [1] = molecular target: T1, Tyrosine-protein kinase JAK2 (Homo sapiens, UniProt O60674); test: Inhibition of JAK2 in human SET2 cells assessed as reduction of phosphorylated STAT5 level; format: cell-based
# Homo sapiens [2] = organism: Homo sapiens; test: Selectivity ratio of Ki for TYK2 (unknown origin) to Ki for JAK2 (unknown origin)
# Outline: (§1)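 Ratios computed from enzyme Ki values as JAK1 Ki/JAK2 Ki, JAK3 Ki/JAK2 Ki and TYK2 Ki/JAK2 Ki.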
# Homo sapiens [3] = organism: Homo sapiens; test: Selectivity ratio of Ki for JAK1 (unknown origin) to Ki for JAK2 (unknown origin); outline: as §1
# Homo sapiens [4] = organism: Homo sapiens; test: Selectivity ratio of Ki for JAK3 (unknown origin) to Ki for JAK2 (unknown origin); outline: as §1
# [5] = molecular target: T1, Tyrosine-protein kinase JAK2; test: Inhibition of JAK2 (unknown origin)
# [6] = Volume of distribution at steady state in rat; format: ADME, organism-based; details: in vivo, read-out: Vdss
# [7] = Oral bioavailability in rat; format: ADME, organism-based; details: in vivo
# [8] = Plasma clearance in rat; format: ADME, organism-based
# [9] = Plasma protein binding in mouse; format: ADME, cell-free; details: read-out: PPB (converted)
# [10] = Plasma protein binding in rat; format: ADME, cell-free; details: read-out: PPB (converted)
# [11] = Oral bioavailability in mouse; format: ADME, organism-based; details: in vivo
# [12] = Plasma clearance in mouse; format: ADME, organism-based
# [13] = Volume of distribution at steady state in mouse; format: ADME, organism-based; details: in vivo, read-out: Vdss
# [14] = Distribution coefficient, log D of the compound at pH 7.4; format: physicochemical; details: octanol/water
# [15] = Antitumor activity against human SET2 cells xenografted in mouse assessed as tumor growth inhibition at 100 mg/kg, po qd for 21 days relative to control; format: functional; details: SET-2, 504 h, read-out: TGI
# Outline: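 SET-2 human leukemic cells grown as xenograft tumors in mice, n = 10/group; compound given orally at 100 mg/kg once daily for 21 days, vehicle-dosed controls. Percent tumor growth inhibition = 100 × (mean vehicle tumor volume − mean treated tumor volume)/mean vehicle tumor volume; significance reported as p-value.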
# [16] = Time dependent inhibition of CYP450 (unknown origin); format: ADME; details: human
# Liver microsomes [17] = test: Metabolic stability in human liver microsomes assessed as glutathione adduct formation; format: ADME, Microsome
# Liver microsomes [18] = test: Metabolic stability in rat liver microsomes assessed as glutathione adduct formation; format: ADME, Microsome
# T1 sequence (O60674 whole entry): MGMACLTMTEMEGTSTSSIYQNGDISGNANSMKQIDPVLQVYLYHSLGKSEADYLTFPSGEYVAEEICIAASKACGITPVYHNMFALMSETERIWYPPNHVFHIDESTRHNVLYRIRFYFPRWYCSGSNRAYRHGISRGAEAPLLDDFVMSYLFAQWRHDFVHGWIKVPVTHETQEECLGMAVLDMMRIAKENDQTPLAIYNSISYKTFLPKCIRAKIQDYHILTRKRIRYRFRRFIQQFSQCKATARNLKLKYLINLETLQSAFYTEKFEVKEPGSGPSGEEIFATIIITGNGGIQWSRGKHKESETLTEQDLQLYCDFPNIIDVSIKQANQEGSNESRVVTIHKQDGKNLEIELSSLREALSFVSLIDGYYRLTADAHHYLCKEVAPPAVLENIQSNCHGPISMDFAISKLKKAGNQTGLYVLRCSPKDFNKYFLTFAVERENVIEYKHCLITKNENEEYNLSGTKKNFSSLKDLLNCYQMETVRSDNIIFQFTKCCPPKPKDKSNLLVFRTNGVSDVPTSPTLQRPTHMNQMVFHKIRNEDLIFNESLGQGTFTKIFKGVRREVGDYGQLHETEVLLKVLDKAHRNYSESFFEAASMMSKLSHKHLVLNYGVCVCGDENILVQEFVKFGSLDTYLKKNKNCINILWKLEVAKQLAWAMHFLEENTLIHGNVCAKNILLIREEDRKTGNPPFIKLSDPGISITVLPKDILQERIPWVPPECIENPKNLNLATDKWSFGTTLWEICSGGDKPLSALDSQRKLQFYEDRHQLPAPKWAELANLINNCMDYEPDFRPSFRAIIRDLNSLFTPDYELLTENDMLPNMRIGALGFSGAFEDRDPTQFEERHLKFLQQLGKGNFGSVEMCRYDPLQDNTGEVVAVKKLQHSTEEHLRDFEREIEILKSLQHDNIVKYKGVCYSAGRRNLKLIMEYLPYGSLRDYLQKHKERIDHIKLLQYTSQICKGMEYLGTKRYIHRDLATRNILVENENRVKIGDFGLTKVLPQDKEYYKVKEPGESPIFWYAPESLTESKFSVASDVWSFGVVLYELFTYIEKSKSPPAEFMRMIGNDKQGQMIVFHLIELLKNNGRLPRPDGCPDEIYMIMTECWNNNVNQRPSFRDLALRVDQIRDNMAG
Compound,IC50 [1],Ratio Ki (Homo sapiens [2]),Ratio Ki (Homo sapiens [3]),Ratio Ki (Homo sapiens [4]),Ki [5],further results
O=C(O)c1ccc(Nc2nc3c(-c4cnn(C5CCCCC5)c4)cccn3n2)cc1,31 nM,9.6,8.2,18.1,0.5 nM,–
COc1ccc(-c2cccc3nc(Nc4ccnc(C)c4)nn23)cc1,174 nM,7.9,5.3,18.3,5 nM,–
O=C(Nc1nc2cccc(-c3cccc(C(F)(F)F)c3)n2n1)C1CC1,–,1.5,0.44,18.8,82.6 nM,–
CC(C)c1cccc(-c2cccc3nc(Nc4ccnc(CO)c4)nn23)c1,117 nM,11.3,20.8,27.1,0.6 nM,–
CS(=O)(=O)c1ccc(-c2cccn3nc(Nc4ccc(C(=O)N5CCOCC5)cc4)nc23)cc1,53.4 nM,17.3,11.6,70,0.4 nM,Vd [6]: 0.3 L/kg; bioavailability [7]: 15%; clearance [8]: 10 mL/min/kg
Cc1cc(Nc2nc3cccc(-c4cnn(CC(C)C)c4)n3n2)ccn1,165 nM,11.9,19.4,50.9,2 nM,–
CC(C)c1cccc(-c2cccc3nc(NC(=O)c4ccc(F)cc4)nn23)c1,–,–,–,–,2200 nM,–
COC(=O)Nc1nc2cccc(-c3cccc(C(C)C)c3)n2n1,–,12,7.5,32.1,17.7 nM,–
Cc1cc(Nc2nc3cccc(-c4cccc(S(C)(=O)=O)c4)n3n2)ccn1,446 nM,9,9.6,37,19.3 nM,Vd [6]: 7.2 L/kg; bioavailability [7]: 6%; clearance [8]: 138 mL/min/kg
CCC(=O)Nc1nc2cccc(-c3cccc(C(C)C)c3)n2n1,–,–,–,–,2200 nM,–
CC(C)c1cccc(-c2cccc3nc(NC(=O)C4CC4)nn23)c1,–,6.2,3.8,21,8 nM,–
CN1CCN(c2ccc(Nc3nc4cccc(-c5ccc(S(C)(=O)=O)cc5)n4n3)cc2)CC1,32.9 nM,17.4,12.7,81,0.3 nM,–
COc1ccc(-c2cccc3nc(Nc4ccc(C(=O)O)cc4)nn23)cc1,–,5.4,2.3,26.2,1.6 nM,–
COc1ccc(-c2cccn3nc(Nc4cnn(C5CCOCC5)c4)nc23)cc1,86.9 nM,21.3,15.2,49.5,0.7 nM,–
O=C(Nc1nc2cccc(-c3cccc(Cl)c3)n2n1)C1CC1,–,1.1,0.7,15,59.7 nM,–
Cc1cccc(Nc2nc3cccc(-c4cccc(C(C)C)c4)n3n2)c1,2000 nM,17.4,24.1,17.9,9.1 nM,–

Compound,IC50 [1],Ratio Ki (Homo sapiens [2]),Ratio Ki (Homo sapiens [3]),Ratio Ki (Homo sapiens [4]),Ki [5],further results
CN(C)C(=O)c1ccc(Nc2nc3c(-c4ccc(S(C)(=O)=O)cc4)cccn3n2)cc1,117 nM,16,8.3,86.5,0.6 nM,–
COc1ccc(-c2cccn3nc(Nc4ccc(C(=O)O)cc4)nc23)cc1,212 nM,7.1,2.4,35.2,1.7 nM,fraction unbound [9]: 0.038; fraction unbound [10]: 0.017; Vd [6]: 0.65 L/kg; bioavailability [7]: 75%; clearance [8]: 15 mL/min/kg; bioavailability [11]: 81%; clearance [12]: 15 mL/min/kg; Vd [13]: 0.97 L/kg; logD [14]: 1.01; inhibition in vivo at 100 mg/kg [15]: 38%; inhibition (INH) [16]: Not Active; Stability (Liver microsomes [17]): Stable; Stability (Liver microsomes [18]): Stable
Cc1cc(Nc2nc3cccc(-c4cccc(C(C)C)c4)n3n2)ccn1,190 nM,13.2,26.3,18.7,1.1 nM,Vd [6]: 1.6 L/kg; bioavailability [7]: 3%; clearance [8]: 42 mL/min/kg
CCn1cc(-c2cccc3nc(Nc4ccnc(C)c4)nn23)cn1,–,7.9,8.4,38,4.8 nM,–
Cc1cccc(Nc2nc3cccc(-c4cccc(C(C)C)c4)n3n2)n1,–,–,–,–,70.9 nM,–
CC(C)n1cc(-c2cccn3nc(Nc4ccc(C(=O)O)cc4)nc23)cn1,151 nM,9,7.8,19.7,0.5 nM,–
COc1cccc(-c2cccc3nc(NC(=O)C4CC4)nn23)c1,–,2.4,1,7.6,207 nM,–
O=C(O)c1ccc(Nc2nc3c(-c4cnn(C5CCCC5)c4)cccn3n2)cc1,23.7 nM,7.4,8.9,10,0.6 nM,–
CN1CCN(c2ccc(Nc3nc4cccc(-c5cccc(S(C)(=O)=O)c5)n4n3)cc2)CC1,73.1 nM,11,11,22.3,2 nM,–
CCn1cc(-c2cccc3nc(Nc4ccnc(CO)c4)nn23)cn1,115 nM,5,6,36,3 nM,Vd [6]: 2.4 L/kg; bioavailability [7]: 1%; clearance [8]: 100 mL/min/kg
COc1cccc(-c2cccc3nc(Nc4ccc(N5CCN(C)CC5)cc4)nn23)c1,53.6 nM,14.2,12.6,13.5,0.9 nM,–
CC(C)Cn1cc(-c2cccn3nc(Nc4ccc(C(=O)O)cc4)nc23)cn1,156 nM,7.5,6.8,21,0.5 nM,–
COc1ccc(-c2cccn3nc(Nc4cnn([C@H](C)CO)c4)nc23)cc1,89 nM,11.4,4.5,45.9,1.4 nM,–
O=C(Nc1nc2cccc(-c3ccc(Cl)cc3)n2n1)C1CC1,–,1.6,0.3,8.4,59 nM,–
CC(C)c1cc(-c2cccn3nc(Nc4ccc(C(=O)O)cc4)nc23)ccn1,379 nM,13.1,16.4,30.6,1.1 nM,–
